From ChEMBL document CHEMBL4689842, “EUbOPEN Chemogenomics Library wave 1” (2021)

Tested on: Fibroblast
Experiment: Multiplex assay against human fibroblast
Type: toxicity, cell-based
In short: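 Live cells were stained at seeding with Hoechst33342, BioTracker Green Microtubule Cytoskeleton Dye, MitoTracker Red and Annexin V Alexa Fluor 680, then imaged on a CQ1 microscope at 37°C and 5% CO2 after compound addition. CellPathfinder machine-learning gating split cells into Hoechst high-intensity objects or normal cells. Normal cells were split into healthy, pyknosed or fragmented nuclei, and pyknosed cells into mitotic or apoptotic. Tubulin, mitochondrial-mass and membrane-permeability phenotypes are per cents of healthy-nucleus cells.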

[1] = 12 h, 1 µM, compound concentration 1 uM, replicate 1
[2] = 12 h, 1 µM, compound concentration 1 uM, replicate 2
[3] = 12 h, 10 µM, compound concentration 10 uM, replicate 1
[4] = 12 h, 10 µM, compound concentration 10 uM, replicate 2
[5] = 24 h, 1 µM, compound concentration 1 uM, replicate 1
[6] = 24 h, 1 µM, compound concentration 1 uM, replicate 2
[7] = 24 h, 10 µM, compound concentration 10 uM, replicate 1
[8] = 24 h, 10 µM, compound concentration 10 uM, replicate 2
[9] = 48 h, 1 µM, compound concentration 1 uM, replicate 1
[10] = 48 h, 1 µM, compound concentration 1 uM, replicate 2
[11] = 48 h, 10 µM, compound concentration 10 uM, replicate 1
[12] = 48 h, 10 µM, compound concentration 10 uM, replicate 2

CC1=C(C(=O)Nc2cc3cn[nH]c3cc2F)C(c2ccc(C(F)(F)F)cc2)CC(=O)N1 (stereo not drawn)
Population Apoptotic (%) [1]: 78% | Population Fragmented Nuclei (%) [1]: 29% | Population Healthy Nuclei (%) [1]: 41% | Population Hoechst High Intensity Objects (%) [1]: 12% | Population Membrane Permeable-Phenotype (%) [1]: 20% | Population Mitochondria Different-Phenotype (%) [1]: 6% | Population Mitotic Cells (%) [1]: 21% | Population Normal (%) [1]: 87% | Population Pyknosed Nuclei (%) [1]: 29% | Population Tubulin-Different-Phenotype (%) [1]: 31% | Total Cell Count [1]: 124 | Population Apoptotic (%) [2]: 50% | Population Fragmented Nuclei (%) [2]: 2% | Population Healthy Nuclei (%) [2]: 93% | Population Hoechst High Intensity Objects (%) [2]: 10% | Population Membrane Permeable-Phenotype (%) [2]: 4% | Population Mitochondria Different-Phenotype (%) [2]: 9% | Population Mitotic Cells (%) [2]: 50% | Population Normal (%) [2]: 89% | Population Pyknosed Nuclei (%) [2]: 4% | Population Tubulin-Different-Phenotype (%) [2]: 14% | Total Cell Count [2]: 76 | Population Apoptotic (%) [3]: 55% | Population Fragmented Nuclei (%) [3]: 25% | Population Healthy Nuclei (%) [3]: 46% | Population Hoechst High Intensity Objects (%) [3]: 9% | Population Membrane Permeable-Phenotype (%) [3]: 24% | Population Mitochondria Different-Phenotype (%) [3]: 11% | Population Mitotic Cells (%) [3]: 44% | Population Normal (%) [3]: 90% | Population Pyknosed Nuclei (%) [3]: 27% | Population Tubulin-Different-Phenotype (%) [3]: 50% | Total Cell Count [3]: 144 | Population Apoptotic (%) [4]: 50% | Population Fragmented Nuclei (%) [4]: 21% | Population Healthy Nuclei (%) [4]: 70% | Population Membrane Permeable-Phenotype (%) [4]: 5% | Population Mitochondria Different-Phenotype (%) [4]: 12% | Population Mitotic Cells (%) [4]: 50% | Population Pyknosed Nuclei (%) [4]: 7% | Population Tubulin-Different-Phenotype (%) [4]: 25% | Total Cell Count [4]: 97 | Population Apoptotic (%) [5]: 54% | Population Fragmented Nuclei (%) [5]: 20% | Population Healthy Nuclei (%) [5]: 56% | Population Hoechst High Intensity Objects (%) [5]: 18% | Population Membrane Permeable-Phenotype (%) [5]: 35% | Population Mitochondria Different-Phenotype (%) [5]: 1% | Population Mitotic Cells (%) [5]: 45% | Population Normal (%) [5]: 81% | Population Pyknosed Nuclei (%) [5]: 23% | Population Tubulin-Different-Phenotype (%) [5]: 25% | Total Cell Count [5]: 127 | Population Apoptotic (%) [6]: 42% | Population Fragmented Nuclei (%) [6]: 7% | Population Healthy Nuclei (%) [6]: 86% | Population Hoechst High Intensity Objects (%) [6]: 4% | Population Membrane Permeable-Phenotype (%) [6]: 10% | Population Mitochondria Different-Phenotype (%) [6]: 13% | Population Mitotic Cells (%) [6]: 57% | Population Normal (%) [6]: 95% | Population Pyknosed Nuclei (%) [6]: 6% | Population Tubulin-Different-Phenotype (%) [6]: 16% | Total Cell Count [6]: 93 | Population Apoptotic (%) [7]: 40% | Population Fragmented Nuclei (%) [7]: 25% | Population Healthy Nuclei (%) [7]: 54% | Population Hoechst High Intensity Objects (%) [7]: 9% | Population Membrane Permeable-Phenotype (%) [7]: 22% | Population Mitochondria Different-Phenotype (%) [7]: 8% | Population Mitotic Cells (%) [7]: 59% | Population Normal (%) [7]: 90% | Population Pyknosed Nuclei (%) [7]: 19% | Population Tubulin-Different-Phenotype (%) [7]: 40% | Total Cell Count [7]: 125 | Population Apoptotic (%) [8]: 75% | Population Fragmented Nuclei (%) [8]: 23% | Population Healthy Nuclei (%) [8]: 68% | Population Hoechst High Intensity Objects (%) [8]: 6% | Population Membrane Permeable-Phenotype (%) [8]: 4% | Population Mitochondria Different-Phenotype (%) [8]: 14% | Population Mitotic Cells (%) [8]: 25% | Population Normal (%) [8]: 93% | Population Pyknosed Nuclei (%) [8]: 8% | Population Tubulin-Different-Phenotype (%) [8]: 29% | Total Cell Count [8]: 119 | Population Apoptotic (%) [9]: 66% | Population Fragmented Nuclei (%) [9]: 33% | Population Healthy Nuclei (%) [9]: 48% | Population Hoechst High Intensity Objects (%) [9]: 11% | Population Membrane Permeable-Phenotype (%) [9]: 19% | Population Mitochondria Different-Phenotype (%) [9]: 5% | Population Mitotic Cells (%) [9]: 33% | Population Normal (%) [9]: 88% | Population Pyknosed Nuclei (%) [9]: 18% | Population Tubulin-Different-Phenotype (%) [9]: 14% | Total Cell Count [9]: 131 | Population Apoptotic (%) [10]: 33% | Population Fragmented Nuclei (%) [10]: 31% | Population Healthy Nuclei (%) [10]: 65% | Population Hoechst High Intensity Objects (%) [10]: 22% | Population Membrane Permeable-Phenotype (%) [10]: 6% | Population Mitochondria Different-Phenotype (%) [10]: 0% | Population Mitotic Cells (%) [10]: 66% | Population Normal (%) [10]: 77% | Population Pyknosed Nuclei (%) [10]: 3% | Population Tubulin-Different-Phenotype (%) [10]: 23% | Total Cell Count [10]: 127 | Population Apoptotic (%) [11]: 46% | Population Fragmented Nuclei (%) [11]: 33% | Population Healthy Nuclei (%) [11]: 54% | Population Hoechst High Intensity Objects (%) [11]: 11% | Population Membrane Permeable-Phenotype (%) [11]: 26% | Population Mitochondria Different-Phenotype (%) [11]: 4% | Population Mitotic Cells (%) [11]: 53% | Population Normal (%) [11]: 88% | Population Pyknosed Nuclei (%) [11]: 11% | Population Tubulin-Different-Phenotype (%) [11]: 23% | Total Cell Count [11]: 130 | Population Apoptotic (%) [12]: 62% | Population Fragmented Nuclei (%) [12]: 26% | Population Healthy Nuclei (%) [12]: 65% | Population Membrane Permeable-Phenotype (%) [12]: 7% | Population Mitochondria Different-Phenotype (%) [12]: 1% | Population Mitotic Cells (%) [12]: 37% | Population Pyknosed Nuclei (%) [12]: 8% | Population Tubulin-Different-Phenotype (%) [12]: 22% | Total Cell Count [12]: 109
